Experimental data taken from ChEMBL document CHEMBL4316599, “Synthesis, in vitro and in vivo biological evaluation of substituted 3-(5-imidazo[2,1-b]thiazolylmethylene)-2-indolinones as new potent anticancer agents” (Eur J Med Chem, 2019).
pIC50: −log10 of the molar value. Activity calls are given as the source filed them. No cut-off for these calls is given here.

How the values were obtained:
[1] = tested on: E0771; test: Antitumor activity mouse E0771 cells implanted in C57BL/6 mouse assessed tumor growth inhibition at 7.5 mg/kg, ip dosed every other day for 20 days relative to control; type: functional; settings: 480 h, read-out: TGI
Summary of the method: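 Syngeneic allograft: C57BL/6 mice, six weeks old, given 2.5×10^5 BL6-B16 or E0771 cells subcutaneously in the dorsolateral flank in PBS. Dosing began at about 100 mm³. Test compound or reference was given intraperitoneally every other day in 50 μL DMSO, with DMSO vehicle controls. Tumor volume was compared with the vehicle group, 5 animals per group, mean ± SEM, by 2-way ANOVA with Bonferroni correction.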

[2] = tested on: HeLa; test: Cell cycle arrest in human HeLa cells assessed as decrease in cdc2 phosphorylation at 50 to 250 nM after 24 hrs by Western blot analysis; type: functional, cell-based
Summary of the method: (§1)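 HeLa cells treated 24 h, washed in ice-cold PBS and lysed on ice 30 min. Lysates were spun at 15000 x g, 4 °C. 10 µg protein run on SDS-PAGE and blotted to PVDF. Blots were blocked in 5% BSA overnight at 4 °C and probed 2 h at room temperature. Detection by HRP-secondary and ECL, with bands normalized to β-actin as fold of untreated. Three independent experiments, one-way ANOVA/Dunnett.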

[3] = tested on: HeLa; test: Cell cycle arrest in human HeLa cells assessed as decrease in p-cdc25c expression at 50 to 250 nM after 24 hrs by Western blot analysis; type: functional, cell-based; summary of the method: as §1
[4] = Toxicity in C57BL/6 mouse implanted with mouse B16-BL6 cells assessed as effect on body weight at 7.5 to 15 mg/kg, ip dosed every day for 18 days; type: organism-based; settings: in vivo, 432 h, in the assay text read “every other day” for “every day”
Summary of the method: (§2)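 C57BL/6 mice, six weeks old, received 2.5×10^5 BL6-B16 or E0771 cells s.c. in the dorsolateral flank in PBS. Dosing began once tumours reached about 100 mm³: 7.5 or 15 mg/kg i.p. every other day in 50 μL DMSO. Vehicle and CA-4P 30 mg/kg served as controls. Body weight was monitored, with 5 animals per group.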

[5] = tested on: HeLa; test: Cell cycle arrest in human HeLa cells assessed as accumulation of cells at G2/M phase after 24 hrs by propidium iodide staining-based flow cytometric analysis; type: functional
Summary of the method: (§3)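 Cells exposed to a range of concentrations for 24 h (HeLa at 5×10^5 cells), then fixed in ice-cold 70% ethanol. Lysis buffer with RNase A and 0.1% Triton X-100 was applied before PI staining. DNA content was read by flow cytometry and G1/S/G2/M fractions taken from DNA histograms. Mean ± SEM of two independent experiments.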

[6] = tested on: Leukemia cell; test: Cytotoxicity against human leukemia cells after 48 hrs by SRB assay; type: functional
Summary of the method: (§4)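 NCI-60 screen: single-dose pass at 10^-5 M, then a five-concentration assay from 10^-9 to 10^-4 M (highest 100 μM). Exposure was 48 h under standard NCI protocols. GI50, TGI and LC50 were derived per cell line and averaged by subpanel. Repeated tests are the mean of two experiments.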

[7] = target: T1, Tubulin (Bos taurus) (UniProt Q6B856+Q862L2+Q862F3); test: Inhibition of [3H]colchicine binding to bovine brain tubulin at 50 uM after 20 mins relative to control
Summary of the method: (§5)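 Reaction mixtures held 1 μM tubulin, 5 μM [³H]colchicine and test compound at 5 or 50 μM. Read-out was percent inhibition of colchicine binding.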

[8] = tested on: HeLa; test: Induction of ROS generation in human HeLa cells at 250 nM after 12 to 24 hrs by H2-DCFDA staining-based assay; type: functional, cell-based
Summary of the method: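 HeLa cells treated 6, 12, 24 or 48 h, then loaded with H2-DCFDA and analysed by flow cytometry for ROS. Mean ± SEM of three independent experiments, compared against control.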

[9] = tested on: A549; test: Cell cycle arrest in human A549 cells assessed as reduction in accumulation of cells at G1 phase up to 600 nM after 24 hrs by propidium iodide staining-based flow cytometric analysis; type: functional; summary of the method: as §3
[10] = tested on: K562; test: Cytotoxicity against human K562 cells after 48 hrs by SRB assay; type: functional, cell-based
[11] = Cytotoxicity against human PHA-stimulated PBL after 72 hrs by MTT assay; type: cell-based; settings: PHA-stimulated peripheral blood lymphocytes (PBL)
Summary of the method: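 Lymphocytes from healthy donors were isolated on a Lymphoprep gradient and held overnight in RPMI-1640 with 10% FBS. Non-adherent cells were set at 5×10^5 cells/mL, either resting or stimulated with 2.5 μg/mL PHA. Cells were exposed to a range of compound concentrations for 72 h and viability read by MTT. GI50 is the mean ± SEM of three separate experiments.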

[12] = tested on: Renal cancer cell line; test: Cytotoxicity against human renal cancer cells after 48 hrs by SRB assay; type: functional; summary of the method: as §4
[13] = tested on: Prostatic carcinoma cell; test: Cytotoxicity against human prostate cancer cells after 48 hrs by SRB assay; type: functional; summary of the method: as §4
[14] = Toxicity in C57BL/6 mouse implanted with mouse E0771 cells assessed as effect on body weight at 7.5 to 15 mg/kg, ip dosed every day for 20 days; type: organism-based; settings: in vivo, 480 h, in the assay text read “every other day” for “every day”; summary of the method: as §2
[15] = tested on: HT-29; test: Cell cycle arrest in human HT-29 cells assessed as accumulation of cells at G2/M phase after 24 hrs by propidium iodide staining-based flow cytometric analysis; type: functional; summary of the method: as §3
[16] = target: T1, Tubulin (Bos taurus); test: Inhibition of [3H]colchicine binding to bovine brain tubulin at 5 uM after 20 mins relative to control; summary of the method: as §5
[17] = tested on: A549; test: Cell cycle arrest in human A549 cells assessed as accumulation of cells at G2/M phase at 50 nM after 24 hrs by propidium iodide staining-based flow cytometric analysis relative to control; type: functional; summary of the method: as §3
[18] = tested on: HeLa; test: Induction of apoptosis in human HeLa cells assessed as decrease in Bcl-2 levels at 50 to 250 nM after 24 hrs by Western blot analysis; type: functional, cell-based; summary of the method: as §1
[19] = tested on: HeLa; test: Cell cycle arrest in human HeLa cells assessed as accumulation of cells at G2/M phase at 50 nM after 24 hrs by propidium iodide staining-based flow cytometric analysis relative to control; type: functional; summary of the method: as §3
[20] = tested on: HT-29; test: Cell cycle arrest in human HT-29 cells assessed as accumulation of cells at G2/M phase at 50 nM after 24 hrs by propidium iodide staining-based flow cytometric analysis relative to control; type: functional; summary of the method: as §3
[21] = tested on: B16-BL6; test: Growth inhibition of mouse B16-BL6 cells after 72 hrs by MTT assay; type: functional; settings: B16-BL6, 72 h
Summary of the method: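 Murine BL6-B16 melanoma and EO771 breast tumor cells were exposed to compound for 72 h. GI50 is reported ± error.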

[22] = tested on: K562; test: Cytotoxicity against human K562 cells after 16 hrs by SRB assay; settings: K562, 16 h
[23] = tested on: HT-29; test: Cell cycle arrest in human HT-29 cells assessed as reduction in accumulation of cells at S phase up to 1000 nM after 24 hrs by propidium iodide staining-based flow cytometric analysis; type: functional; summary of the method: as §3
[24] = tested on: HeLa; test: Induction of mitochondrial membrane depolarization in human HeLa cells at 250 to 500 nM after 6 to 48 hrs by JC-1 staining-based assay; type: functional, cell-based; settings: TDE = time-dependent effect
Summary of the method: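 HeLa cells treated at 250-500 nM for 6, 12, 24 or 48 h, then stained with JC-1. Percentage of cells with low mitochondrial membrane potential measured by flow cytometry. Mean ± SEM of three independent experiments.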

O=C1Nc2c(ccc3ccccc23)C1=Cc1c(-c2ccncc2)nc2sccn12
inhibition in vivo at 7.5 mg/kg [1]: 51.8%
Activity [2]: Active
Activity [3]: Active
Activity [4]: Non-Toxic
Activity [5]: Dose-dependent effect
GI50 [6]: 0.03 µM
TGI [6]: 79.5 µM
inhibition [7]: 51%
Activity [8]: Active
Activity [9]: Active
Activity [10]: Dose-dependent effect
GI50 at 72 h [11]: 5.5 µM
GI50 [12]: 11.8 µM
TGI [12]: 70.1 µM
GI50 [13]: 0.02 µM
TGI [13]: 55.9 µM
CC50 ([13]; read-out: LC50 (the source's name)): 80.1 µM
Activity [14]: Non-Toxic
Activity [15]: Dose-dependent effect
inhibition [16]: 25%
Activity [17]: >80%
Activity [18]: Active
Activity [19]: >80%
Activity [20]: >80%
GI50 [21]: 0.305 µM
pIC50 [22]: 7.52
Activity [23]: Active
Activity [24]: Tde
